# Measurements gathered from unrelated publications.
SMILES,target or system,test,test system,conditions,endpoint,result
O=c1[nH]cc(F)c(=O)[nH]1,PC-9,"cell growth or viability, CCK-8",,50 µM,viability,31.9%
COCC(=O)N1CCC[C@H](C(=O)NCc2nc(-c3ccccc3)cs2)C1,,,"male Sprague-Dawley rat, plasma","oral, 3 mg/kg",AUC,110 µM·h
CN(Cc1cn(Cc2ccc(-c3nc4cc(-c5ccccc5)ccn4c3Nc3ccc(C(=O)O)cc3)cc2)nn1)c1cccc2c1C(=O)N(C1CCC(=O)NC1=O)C2=O (stereo not drawn),HCT-116,cell growth or viability,,72 h,CC50,190 µM
C=C(CC(=O)OCOC(=O)OC(C)C)C(=O)O,,,PAMPA,"10 µM, 4 h, pH 7.4",Papp,< 1 ×10⁻⁶ cm/s
COc1nc(-c2cccc(-c3ccccc3)c2C)ccc1CNCCNC(=O)CCCCCCCCCCC(=O)N1CCN(CCNC(=O)c2cc3c(=O)n4cccc(C)c4nc3n(CCc3cccs3)c2=N)CC1,,,"male Sprague-Dawley rat, plasma","intraperitoneal, 4 mg/kg",AUC(0-inf),2450 ng·h/mL
O=C1CCC(N2C(=O)c3cccc(NCc4cn(Cc5ccc(-c6nc7cc(-c8ccccc8)ccn7c6Nc6ccc(C(=O)O)cc6)cc5)nn4)c3C2=O)C(=O)N1 (stereo not drawn),HCT-116,cell growth or viability,,72 h,CC50,193 µM
COc1cccc2c(N3CCC(CCP(=O)(O)O)CC3)ncnc12,EMT6,,"female BALB/c, tumour","subcutaneous, 50 mg/kg, tumour-bearing",half-life,6.6 h
COCC(=O)N1CCC[C@H](C(=O)NCc2nc(-c3ccc(C#N)cc3)cs2)C1,,,"male Sprague-Dawley rat, plasma","oral, 3 mg/kg",AUC,120 µM·h
C[C@H]1Oc2cc(cnc2N)-c2c(nn(C)c2C#N)CN(C)C(=O)c2ccc(F)cc21,,,"male Sprague-Dawley rat, plasma","oral, 5 mg/kg, single dose",AUC(0-t),1780 ng·h/mL
